Results reported in paper PMC5384886 (International Journal for Parasitology: Drugs and Drug …, 2017).
Read-outs that look alike come from different tables or passages of the source.

What was measured:
[1] = test system: Pf3D7 (chloroquine-sensitive) strain; assay: In vitro P. falciparum whole cell assay; assay type: cell-based; conditions: Plasmodium falciparum, 72 h, read-out: Pf3D7 IC50
How it was run: (§1)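 Parasites synchronised to 95% ring stage with 5% sorbitol. Stocks: chloroquine in water, test compounds and dihydroartemisinin in DMSO, diluted in incomplete 1640 medium. Ring-stage cultures (1% parasitaemia, 2% haematocrit) exposed to serial dilutions for 72 h at 37 °C. Growth read by SYBR Green I fluorescence. IC50 from a sigmoidal growth fit.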

[2] = test system: PfDd2 (chloroquine-resistant) strain; assay: In vitro P. falciparum whole cell assay; assay type: cell-based; conditions: Plasmodium falciparum, 72 h, read-out: PfDd2 IC50
How it was run: as §1

[3] = test system: adult S. japonicum; assay: In vitro assay for drug effect on adult S. japonicum; assay type: cell-based, Schistosoma japonicum; conditions: 72 h
How it was run: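 Adult worms taken from infected mice 34–38 days post-infection, perfused with ice-cold heparinised HBSS, rinsed three times. Kept in RPMI 1640 with 10% calf serum, penicillin, streptomycin and amphotericin B. Four worm pairs per well, 2 h preincubation at 37 °C, 5% CO2, then compound at final 10 or 5 μg/mL; DMSO control. Scored at 24, 48, 72 h; death = no sucker/body movement for 2 min.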

[4] = test system: juvenile S. japonicum (schistosomula); assay: In vitro assay for drug effect on juvenile S. japonicum; assay type: cell-based, Schistosoma japonicum; conditions: 10 μg/mL
How it was run: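 Cercariae mechanically transformed to schistosomula and kept in RPMI 1640 with 5% FBS, 100 IU/mL penicillin and 100 μg/mL streptomycin at 37 °C, 5% CO2. 50 schistosomula/well exposed to compound at final 10 μg/mL for 72 h, in duplicate, with DMSO negative control. Activity, survival time, mortality and morphology scored microscopically at 12, 24, 48 and 72 h.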

[5] = test system: β-hematin formation; assay: Inhibition assay of β-hematin formation; assay type: biochemical; conditions: for β-Hematin % Inhibition: at a concentration of 100 μM; for IC50: read-out: β-Hematin IC50
How it was run: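 NP-40 detergent-mediated β-hematin assay. Compound in DMSO plus NP-40 and water. Hematin was dissolved in DMSO (25 mM stock) and suspended in acetate buffer (pH 4.8; final 0.5 M). Incubated 4 h at 37 °C. Controls: DMSO (negative), chloroquine and amodiaquine (100 μM final). Pyridine-ferrichrome read-out: 5% v/v final pyridine, HEPES pH 7.4, extra acetone, 405 nm. % inhibition at 100 μM; IC50 from concentration series; triplicate, repeated twice.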

[6] = Cytotoxicity assay on WI38 cells; assay type: cell-based, human; conditions: human, WI38 cells (human embryonic lung fibroblasts)
How it was run: (§2)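 WI38 cells harvested at log phase and seeded at 10 000/well in DMEM or MEM with 10% FBS and 1% penicillin-streptomycin. After 12 h adherence at 37 °C, 5% CO2, 2-fold dilutions (final 50 to 1.57 μM) were added in triplicate for 2 days. MTT read-out: 4 h, DMSO solubilisation, 490 nm. CC50 is the mean of two independent experiments. SI = CC50/IC50 for each Pf strain.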

[7] = test system: human embryonic lung fibroblast WI38; assay: Cytotoxicity assay on WI38 cells; assay type: cell-based; conditions: for SI CC50/IC50 (Pf3D7): CC50 WI38 / IC50 Pf3D7; for SI CC50/IC50 (PfDd2): CC50 WI38 / IC50 PfDd2
How it was run: as §2

| SMILES | IC50 [1] | IC50 [2] | Adult S. japonicum worm-killing ([3]; 5 μg/mL) | Adult S. japonicum worm-killing ([3]; 10 μg/mL) | Juvenile S. japonicum worm-killing [4] | β-Hematin % Inhibition [5] | IC50 [5] | CC50 at 2 days [6] | SI CC50/IC50 (Pf3D7) [7] | SI CC50/IC50 (PfDd2) [7] | IC50 ([5]; listed as chloroquine) |
| --- | --- | --- | --- | --- | --- | --- | --- | --- | --- | --- | --- |
| CCCCNC[C@@H](O)Cn1c2ccc(Cl)cc2c2cc(Cl)ccc21 [(R)-7, (R)-1-(butylamino)-3-(3,6-dichloro-9H-carbazol-9-yl)propan-2-ol] | 344 ± 54 nM | 172 ± 32 nM | + | + | + | 75.13% | 119000 ± 7140 nM | 7690 nM | 22 | 45 | – |
| CCCCNC[C@H](O)Cn1c2ccc(Cl)cc2c2cc(Cl)ccc21 [(S)-7, (S)-1-(butylamino)-3-(3,6-dichloro-9H-carbazol-9-yl)propan-2-ol] | 378 ± 91 nM | 112 ± 30 nM | + | + | + | 80.09% | 106000 ± 8420 nM | 9340 nM | 24 | 83 | – |
| CCN(CC)Cc1cc(Nc2ccnc3cc(Cl)ccc23)ccc1O [Amodiaquine, reference compound] | – | – | – | – | – | 100% | 15900 ± 1290 nM | – | – | – | – |
| CCN(CC)CCCC(C)Nc1ccnc2cc(Cl)ccc12 (stereo not drawn) [Chloroquine, reference compound] | 15 ± 8 nM | 231 ± 24 nM | – | – | – | 97.8% | 61000 ± 5550 nM | – | – | – | 61000 nM |
| OC(CN1CCCC1)Cn1c2ccc(Cl)cc2c2cc(Cl)ccc21 (stereo not drawn) [Compound 3, 1-(3,6-Dichloro-9H-carbazol-9-yl)-3-(pyrrolidin-1-yl)propan-2-ol] | 2670 ± 870 nM | – | – | + | – | 10.76% | – | – | – | – | – |
| OC(CN1CCCCC1)Cn1c2ccc(Cl)cc2c2cc(Cl)ccc21 (stereo not drawn) [Compound 4, 1-(3,6-Dichloro-9H-carbazol-9-yl)-3-(piperidin-1-yl)propan-2-ol] | – | – | – | + | – | – | – | – | – | – | – |
| OC(CN1CCOCC1)Cn1c2ccc(Cl)cc2c2cc(Cl)ccc21 (stereo not drawn) [Compound 5, 1-(3,6-Dichloro-9H-carbazol-9-yl)-3-morpholinopropan-2-ol] | 1290 ± 329 nM | – | – | – | – | 0% | – | – | – | – | – |
| CCCCCCNCC(O)Cn1c2ccc(Cl)cc2c2cc(Cl)ccc21 (stereo not drawn) [Compound 9, 1-(3,6-Dichloro-9H-carbazol-9-yl)-3-(hexylamino)propan-2-ol] | 274 ± 63 nM | 47 ± 10 nM | ± | + | + | 81.85% | 55000 ± 5870 nM | 5920 nM | 22 | 126 | – |
| CCCCCCCNCC(O)Cn1c2ccc(Cl)cc2c2cc(Cl)ccc21 (stereo not drawn) [Compound 10, 1-(3,6-Dichloro-9H-carbazol-9-yl)-3-(heptylamino)propan-2-ol] | 179 ± 44 nM | 54 ± 10 nM | ± | + | + | 74.74% | 91600 ± 4670 nM | 5140 nM | 28 | 95 | – |
| CCCCCCCCNCC(O)Cn1c2ccc(Cl)cc2c2cc(Cl)ccc21 (stereo not drawn) [Compound 11, 1-(3,6-Dichloro-9H-carbazol-9-yl)-3-(octylamino)propan-2-ol] | 132 ± 59 nM | 54 ± 6 nM | ± | + | + | 50.59% | 65400 ± 4900 nM | 3770 nM | 29 | 70 | – |
| C[C@H]1[C@@H](O)O[C@@H]2O[C@@]3(C)CC[C@H]4[C@H](C)CC[C@@H]1[C@@]24OO3 [Dihydroartemisinin, reference compound] | – | 5 ± 0.2 nM | – | – | – | – | – | – | – | – | – |
| O=C(C1CCCCC1)N1CC(=O)N2CCc3ccccc3C2C1 (stereo not drawn) [Praziquantel, reference compound] | – | – | + | + | – | – | – | – | – | – | – |
